# Compound activity from PubChem BioAssay.
# Most compounds without a hit are left out; they make up all but 2.5% or so of the library.
# SENP7 inh: blocks the human protease SENP7; Q9BQF6; recombinant SENP7, Z-RLRGG-aminoluciferin luminescence, 40 min; inhibition, % at 5 µM; 1.5% of 330,000 active;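 active means inhibition above about 50% at the single test dose, limit read from the data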;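 further: plate controls were DMSO with enzyme for no effect and no enzyme buffer wells for full effect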
# Target sequence (Q9BQF6 706-1050 limits assumed): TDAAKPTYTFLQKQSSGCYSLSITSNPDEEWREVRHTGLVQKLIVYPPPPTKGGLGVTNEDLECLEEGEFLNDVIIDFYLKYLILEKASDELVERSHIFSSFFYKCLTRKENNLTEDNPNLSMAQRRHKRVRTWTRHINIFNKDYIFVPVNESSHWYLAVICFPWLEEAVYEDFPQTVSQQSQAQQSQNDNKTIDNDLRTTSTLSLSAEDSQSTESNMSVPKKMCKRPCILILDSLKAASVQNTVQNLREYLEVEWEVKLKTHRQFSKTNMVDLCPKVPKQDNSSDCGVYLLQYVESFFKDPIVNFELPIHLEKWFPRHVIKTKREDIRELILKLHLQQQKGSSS
# SENP6 inh: SENP6 protease inhibition. 1.8% of 330,000 active. inhibition, % at 10 µM. Recombinant SENP6 catalytic domain, aminoluciferin luminescence. Q9GZR1;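 active means inhibition above about 50% at the single tested dose, limit read from the data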;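 further: plate controls were DMSO wells with enzyme for no effect and DMSO wells lacking enzyme for full effect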
# SENP8 block-1: inhibitors of human SENP8 protease; 1.2% of 330,000 active; purified SENP8, Z-RLRGG-aminoluciferin cleavage, luminescence; inhibition, % at 10 µM; in the data active means inhibition above about 50%
# SENP8 block-2: inhibitors of human SENP8 protease | 0.64% of 360,000 active | inhibition, % at 20 µM | recombinant SENP8, Nedd8 substrate fluorescence; in the data active means inhibition mostly above about 40%, no sharp cut-off; inactive means mostly below about 27%
# SENP1 inh: inhibitors of human SENP1 SUMO protease catalytic domain; Q9P0U3; inhibition, % at 10 µM; 0.21% of 360,000 active; recombinant SENP1 catalytic domain, CyPet-SUMO1-YPet FRET cleavage; AID 624204;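 active means inhibition at least 30% at 10 µM, raw YFP signal under a set limit, fluorescence ratio 0.5 to 1.5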;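 further: 0% = enzyme with DMSO and 100% = no enzyme wells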
#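 Test system: hSENP1 catalytic domain, recombinant; Amount: 20 pM final SENP1 enzyme; Medium: Tris pH 8 buffer plus EDTA, NaCl, BME, BSA, NP40, catalase; Schedule: 50 min enzyme reaction, room temperature, light-protected; Technique: FRET fluorescence in CFP and YFP emission channels; Controls: no-enzyme wells low, DMSO-plus-enzyme wells high control.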
# SENP8 conf-1: human SENP8 inhibition, confirmed | 40% of 6,200 active | shares compounds with SENP7 inh | inhibition, % at 12.5 µM | Recombinant SENP8, Z-RLRGG-aminoluciferin luminescence, 60 min;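 active means mean inhibition across replicates above about 50%, limit read from the data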
# SENP6 confirm: human SENP6 inhibition, confirmed; shares compounds with SENP7 inh; recombinant SENP6, Z-RLRGG-aminoluciferin luminescence; inhibition, % at 12.5 µM; 58% of 6,200 active; AID 488915
# SENP7 confirm: human SENP7 inhibition, confirmed | shares compounds with SENP7 inh | recombinant SENP7, Z-RLRGG-aminoluciferin luminescence, 40 min | inhibition, % at 12.5 µM | 69% of 6,200 active
# Casp3 SENP sel: selectivity test for SENP inhibitors: human caspase-3 inhibition. shares compounds with SENP7 inh. purified caspase-3, Z-DEVD-aminoluciferin luminescence, 60 min. inhibition, % at 12.5 µM. 60% of 6,200 active. AID 488918;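 active means mean inhibition above about 50%, limit read from the data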;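 further: plate controls were enzyme with DMSO for no effect and wells without caspase-3 for full effect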
# SENP luc ctr: counter-screen for SENP inhibitors: luminescence interference; shares compounds with SENP7 inh; Pre-incubated SENP8/Z-RLRGG-aminoluciferin, luciferase luminescence interference; 39% of 6,200 active; inhibition, % at 12.5 µM;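 active means mean inhibition above about 50% when retested at one dose, limit read from the data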;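 further: plate controls were DMSO wells with completed reaction for no effect and substrate without enzyme for full effect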
# SENP8 conf-2: confirmation of human SENP8 protease inhibitors; shares compounds with SENP8 block-2; 15% of 1,400 active; AID 624319; purified SENP8, Nedd8-AMC/pro-Nedd8 cleavage fluorescence, 30 min; inhibition, % at 25 µM; in the data active means inhibition mostly above about 39%, no sharp cut-off; inactive means mostly below about 34%
# SENP1 inh conf: confirmation of human SENP1 SUMO protease inhibitors | shares compounds with SENP1 inh | recombinant SENP1, CyPet-SUMO1-YPet FRET cleavage | inhibition, % at 10 µM | 34% of 520 active; in the data active means inhibition mostly above about 35%, no sharp cut-off; inactive means mostly below about 32%;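 further: 0% = enzyme with DMSO and 100% = no enzyme control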
# SENP1 kinetic: SENP1 (human) inhibition, kinetic confirmation. inhibition, % at 10 µM. recombinant SENP1, CyPet-SUMO1-YPet FRET kinetic cleavage. shares compounds with SENP1 inh. AID 651690. 26% of 520 active; in the data active means inhibition mostly above about 32%, no sharp cut-off; inactive means mostly below about 29%;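 further: 0% = DMSO with enzyme and 100% = no enzyme substrate only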
# An asterisk follows results filed as active; x = no result given.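 How the source made its calls, unless noted: active means mean inhibition above about 50% in the one-dose retest (limit read from the data); inactive means the rest.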
SMILES,SENP7 inh,SENP6 inh,SENP8 block-1,SENP8 block-2,SENP1 inh,SENP8 conf-2,others
Cc1ccc(Nc2nnc(-c3ccncc3)s2)c(Br)c1,12,4,4,7,2,x,
Cc1cccc(-c2noc(-c3cc4ccccc4oc3=O)n2)c1,82*,11,0,-488,51*,x,SENP8 conf-1=20;SENP6 confirm=21;SENP7 confirm=21;Casp3 SENP sel=38;SENP luc ctr=3;SENP1 inh conf=0;SENP1 kinetic=6
Nc1cc(N)cc(C(=O)c2ccccc2)c1,x,x,x,43*,1,77*,
O=[N+]([O-])c1ccccc1N/N=C/c1c[nH]c2ccccc12,79*,82*,63*,41*,4,17,SENP8 conf-1=31;SENP6 confirm=44;SENP7 confirm=96*;Casp3 SENP sel=30;SENP luc ctr=8
Nn1cnnc1N/N=C/c1ccc(Cl)c([N+](=O)[O-])c1,-4,-8,-7,66*,2,64*,
COc1ccc(-c2cc(C(=O)Nc3ccccc3)on2)cc1,86*,61*,42,-2,2,x,SENP8 conf-1=11;SENP6 confirm=19;SENP7 confirm=4;Casp3 SENP sel=9;SENP luc ctr=5
O=C(Nc1nc(-c2cccc3ccccc23)cs1)c1cnccn1,-2,11,-11,2,3,x,
CC(=O)C(Cc1ccccc1)NC(=O)COC(=O)c1cccc(C)c1[N+](=O)[O-] (centres undefined),0,6,-9,13,-1,x,
O=C(NC1CCCCC1)C(c1ccco1)N(CCc1ccccc1)C(=O)C(F)(F)F (centres undefined),0,-11,2,45*,-1,20,
O=C(OCc1ccccc1)c1ccccc1O,40,15,22,x,x,x,
O=[N+]([O-])c1cc(C(F)(F)F)cc([N+](=O)[O-])c1NN=C1CCCCC1,6,4,-4,42*,5,9,
Cc1nn(-c2ccccc2)c(Cl)c1/C=N/NC(=O)c1ccn[nH]1,38,17,23,7,0,x,
O=C1Cc2ccccc2C(=O)N1c1ccccc1,18,54*,17,53*,-26,4,SENP8 conf-1=5;SENP6 confirm=10;SENP7 confirm=8;Casp3 SENP sel=15;SENP luc ctr=6
CC1=NN(c2ccccc2)C(=O)C1N=Nc1ccccc1 (centres undefined),-1,-8,-4,32,2,x,
CC1=C(C)C(=O)N(c2ccccn2)C1=O,-9,-29,-15,10,2,x,
COc1ccc(NC(=S)NC23CC4CC(CC(C4)C2)C3)cc1OC,1,-2,6,15,1,x,
O=C1/C(=C/c2ccc([N+](=O)[O-])cc2)Oc2cc(O)ccc21,63*,70*,57*,25,62*,x,SENP8 conf-1=11;SENP6 confirm=47;SENP7 confirm=51*;Casp3 SENP sel=26;SENP luc ctr=53*;SENP1 inh conf=45*;SENP1 kinetic=26
CC(C)C(=O)N1CCN(c2ccc(NC(=O)c3cccs3)cc2)CC1,-6,-10,-8,18,1,x,
